This is an account of results in ChEMBL document CHEMBL1138117, “Hybrid antibacterials. DNA polymerase-topoisomerase inhibitors” (J Med Chem, 2006).

In general, MIC refers to the least concentration at which growth counts as inhibited. By Ki is commonly meant a dissociation constant, usually derived from enzyme kinetics or from competition with a known ligand. A word on the ED50: it is the dose that gives a 50% effect, or the effect in half of the subjects. High values mean weaker potency, low ones greater potency. By IC50 is commonly meant the midpoint of a concentration-inhibition curve. High values mean weaker potency in that assay, low ones greater potency in that assay.

≈ marks a conversion by molar mass, not a printed value. Where only a bound is given, the exact number is not on record here.

Test [1] relates to Enterococcus faecium. Put plainly: Antibacterial activity against Vancomycin resistant Enterococcus faecium VRE 700802. Type of test: functional.
The subject of the next test is Bacillus subtilis. The test is described as follows: Antibacterial activity against Bacillus subtilis BD54. Type of test: functional.
Test [2] relates to Enterococcus faecium. Put plainly: Antibacterial activity against Enterococcus faecium 19434. Type of test: functional.
The subject of the next test is Escherichia coli. Put plainly: Antibacterial activity against Escherichia coli J53. The format is functional.
The test system of the next test is Enterococcus faecalis. Put plainly: Antibacterial activity against Enterococcus faecalis 29212. Type of test: functional.
The target of test [3] is DNA polymerase III PolC-type (Bacillus subtilis (strain 168), UniProt P13267). The test is described as follows: Binding affinity to Bacillus subtilis DNA polymerase3C. Put shortly: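 Homogeneous recombinant B. subtilis pol IIIC was assayed in 96-well format on activated calf thymus DNA. Apparent Ki values were determined in a truncated assay lacking the competitor dGTP.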

Test [4] relates to Staphylococcus aureus. The test is described as follows: Antibacterial activity against Staphylococcus aureus smith. Type of test: functional.
Test [5] deals with Staphylococcus aureus. Put plainly: Antibacterial activity against Staphylococcus aureus 25293. The format is functional.
For test [6], the system named is Staphylococcus aureus. Put plainly: Antibacterial activity against methicillin resistant Staphylococcus aureus MRSA 1094. Type of test: functional.
In another test the test system is Mus musculus. Put plainly: Effect on survival of mice after ip infection with Staphylococcus aureus Smith. Type of test: functional. Put shortly:
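Male Swiss-Webster mice (20–24 g) were given 10⁸ CFU of log-phase S. aureus Smith ip, grown in LB at 37 °C and washed in cold broth. A single iv tail-vein dose was given in DCP vehicle (10% DMA, 10% Cremophor EL in PBS, pH 9.5; 5 mL/kg) 15 min post-infection. Survival was scored at 72 h and ED50 derived.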

Test [7] has as its system DNA gyrase (Bacillus subtilis). The test is described as follows: Inhibition of Bacillus subtilis gyrase activity.

Chain of DNA polymerase III PolC-type (P13267 whole entry, the tested form may be a part): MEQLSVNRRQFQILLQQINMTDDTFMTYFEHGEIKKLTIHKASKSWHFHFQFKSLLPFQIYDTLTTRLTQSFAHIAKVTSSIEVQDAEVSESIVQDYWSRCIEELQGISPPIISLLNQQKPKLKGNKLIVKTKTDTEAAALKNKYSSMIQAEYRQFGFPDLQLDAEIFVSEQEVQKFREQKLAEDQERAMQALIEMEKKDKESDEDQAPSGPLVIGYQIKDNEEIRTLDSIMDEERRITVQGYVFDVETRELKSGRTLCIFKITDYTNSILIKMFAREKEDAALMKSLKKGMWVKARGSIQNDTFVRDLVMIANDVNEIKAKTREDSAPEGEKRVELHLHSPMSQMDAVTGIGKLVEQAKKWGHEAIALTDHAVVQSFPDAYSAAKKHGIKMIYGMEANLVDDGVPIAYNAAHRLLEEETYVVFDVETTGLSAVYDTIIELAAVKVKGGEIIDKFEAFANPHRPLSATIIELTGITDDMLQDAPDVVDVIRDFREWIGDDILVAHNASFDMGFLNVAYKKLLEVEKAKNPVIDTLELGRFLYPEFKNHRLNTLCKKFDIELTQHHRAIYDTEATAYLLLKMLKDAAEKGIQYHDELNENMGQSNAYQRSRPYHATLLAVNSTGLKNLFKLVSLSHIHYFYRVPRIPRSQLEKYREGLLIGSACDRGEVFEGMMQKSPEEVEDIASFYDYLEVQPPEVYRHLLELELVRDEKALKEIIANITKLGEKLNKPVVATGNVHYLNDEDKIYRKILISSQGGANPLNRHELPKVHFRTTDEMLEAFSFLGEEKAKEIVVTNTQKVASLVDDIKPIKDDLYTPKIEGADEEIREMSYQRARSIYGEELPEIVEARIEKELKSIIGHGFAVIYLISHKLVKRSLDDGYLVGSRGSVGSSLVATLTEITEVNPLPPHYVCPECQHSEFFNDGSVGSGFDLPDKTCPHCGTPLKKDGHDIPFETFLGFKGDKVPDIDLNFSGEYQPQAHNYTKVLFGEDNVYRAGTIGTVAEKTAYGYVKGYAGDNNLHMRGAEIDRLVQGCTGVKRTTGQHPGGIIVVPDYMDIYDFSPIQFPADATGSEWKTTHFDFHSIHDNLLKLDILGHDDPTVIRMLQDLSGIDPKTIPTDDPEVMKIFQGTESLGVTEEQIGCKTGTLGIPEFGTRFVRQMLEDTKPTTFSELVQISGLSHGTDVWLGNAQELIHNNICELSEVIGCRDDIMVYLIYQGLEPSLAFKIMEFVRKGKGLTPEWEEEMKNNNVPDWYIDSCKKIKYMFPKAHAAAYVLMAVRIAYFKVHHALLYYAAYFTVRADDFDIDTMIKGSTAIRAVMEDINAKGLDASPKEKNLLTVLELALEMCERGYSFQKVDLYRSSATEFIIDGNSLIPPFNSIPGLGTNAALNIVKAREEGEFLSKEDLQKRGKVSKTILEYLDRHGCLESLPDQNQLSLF

As for `O=C(O)c1cn(C2CC2)c2cc(N3CCN(CCCCn4c(=O)cc(Nc5ccccc5)[nH]c4=O)CC3)c(F)cc2c1=O`, the MIC against Enterococcus faecium [1] is 40 µg/mL (≈ 68 µM); in the test on Bacillus subtilis it was 2.5 µg/mL (≈ 4.25 µM); against Enterococcus faecium [2], more than 40 µg/mL; in the test on Escherichia coli it was more than 40 µg/mL; in the test on Enterococcus faecalis it was 10 µg/mL (≈ 17 µM); against Staphylococcus aureus [4] it was 2.5 µg/mL (≈ 4.25 µM). Also, the minimum inhibitory concentration (MIC) against Staphylococcus aureus [5] was 2.5 µg/mL (≈ 4.25 µM); with Staphylococcus aureus [6], more than 40 µg/mL. Moreover, in test [3] (read-out: Ki), the Ki worked out at 29000 nM.
As for `CCc1cc(Nc2cc(=O)n(CCCCN3CCN(c4c(F)cc5c(=O)c(C(=O)O)cn(C6CC6)c5c4Cl)CC3)c(=O)[nH]2)ccc1C`, the MIC with Enterococcus faecium [1] stood at 0.625 µg/mL (≈ 0.94 µM); in the test with Bacillus subtilis, 0.078 µg/mL (≈ 0.117 µM); in the test with Enterococcus faecium [2], 1.25 µg/mL (≈ 1.88 µM); against Escherichia coli, 20 µg/mL (≈ 30.1 µM); in the test with Enterococcus faecalis it was 0.625 µg/mL (≈ 0.94 µM); against Staphylococcus aureus [4], 0.156 µg/mL (≈ 0.235 µM). The MIC amounted to 0.313 µg/mL (≈ 0.471 µM) in the test on Staphylococcus aureus [5] and 1.25 µg/mL (≈ 1.88 µM) with Staphylococcus aureus [6]. For the same molecule, the Ki in test [3] (read-out: Ki) amounted to 10 nM.
With `CCc1cc(Nc2cc(=O)n(CCCCCN3CCN(c4cc5c(cc4F)c(=O)c(C(=O)O)cn5C4CC4)CC3)c(=O)[nH]2)ccc1C`, the MIC against Enterococcus faecium [1] was 1.25 µg/mL (≈ 1.94 µM); against Bacillus subtilis it was 0.313 µg/mL (≈ 0.485 µM); against Enterococcus faecium [2] it was 1.25 µg/mL (≈ 1.94 µM); against Escherichia coli, more than 40 µg/mL; in the test on Enterococcus faecalis it was 0.625 µg/mL (≈ 0.969 µM); against Staphylococcus aureus [4], 1.25 µg/mL (≈ 1.94 µM). Also, the MIC with Staphylococcus aureus [5] came to 1.25 µg/mL (≈ 1.94 µM); against Staphylococcus aureus [6], 2.5 µg/mL (≈ 3.88 µM). The Ki in test [3] (read-out: Ki) came to 19 nM.
In the case of `CCc1cc(Nc2cc(=O)n(CCCCCN3CC4CCCN(c5cc6c(cc5F)c(=O)c(C(=O)O)cn6CC)C4C3)c(=O)[nH]2)ccc1C` (configuration not stated), the MIC is 5 µg/mL (≈ 7.43 µM) with Enterococcus faecium [1]; 2.5 µg/mL (≈ 3.72 µM) against Bacillus subtilis; 20 µg/mL (≈ 29.7 µM) against Enterococcus faecium [2]; more than 80 µg/mL against Escherichia coli; 10 µg/mL (≈ 14.9 µM) with Enterococcus faecalis; 5 µg/mL (≈ 7.43 µM) against Staphylococcus aureus [4]. Further, the MIC in the test on Staphylococcus aureus [5] is 10 µg/mL (≈ 14.9 µM); in the test on Staphylococcus aureus [6], more than 80 µg/mL. The Ki in [3] (read-out: Ki) was determined as 37 nM.
With `CCc1cc(Nc2cc(=O)n(CCCCN3CCN(c4cc5c(cc4F)c(=O)c(C(=O)O)cn5CC)CC3)c(=O)[nH]2)ccc1C`, the MIC against Enterococcus faecium [1] was 0.625 µg/mL (≈ 1.01 µM); in the test on Bacillus subtilis it was 0.313 µg/mL (≈ 0.506 µM); in the test on Enterococcus faecium [2], 0.625 µg/mL (≈ 1.01 µM); in the test on Escherichia coli it was more than 40 µg/mL; with Enterococcus faecalis, 0.625 µg/mL (≈ 1.01 µM); in the test with Staphylococcus aureus [4], 1.25 µg/mL (≈ 2.02 µM). Further, the results for the MIC against Staphylococcus aureus [5] and in the test with Staphylococcus aureus [6] were 1.25 µg/mL (≈ 2.02 µM) and 2.5 µg/mL (≈ 4.04 µM), respectively.
With `CCc1cc(Nc2cc(=O)n(CCCCN3CCN(c4c(F)cc5c(=O)c(C(=O)O)cn(C6CC6)c5c4OC)CC3)c(=O)[nH]2)ccc1C`, the 50% effect level with Mus musculus (ED50) was put at a dose of 25 mg/kg. Moreover, the MIC against Enterococcus faecium [1] is 0.625 µg/mL (≈ 0.946 µM); in the test on Bacillus subtilis it was 0.156 µg/mL (≈ 0.236 µM); in the test with Enterococcus faecium [2], 1.25 µg/mL (≈ 1.89 µM); in the test with Escherichia coli, more than 40 µg/mL; in the test with Enterococcus faecalis it was 1.25 µg/mL (≈ 1.89 µM); with Staphylococcus aureus [4] it was 0.313 µg/mL (≈ 0.474 µM). The MIC with Staphylococcus aureus [5] turned out to be 0.625 µg/mL (≈ 0.946 µM); against Staphylococcus aureus [6] it was 1.25 µg/mL (≈ 1.89 µM). The Ki in test [3] (read-out: Ki) was found to be 14 nM.
Consider `CCc1cc(Nc2cc(=O)n(CCCCN3CCN(c4nc5c(cc4F)c(=O)c(C(=O)O)cn5CC)CC3)c(=O)[nH]2)ccc1C`, for which the MIC was 0.625 µg/mL (≈ 1.01 µM) in the test with Enterococcus faecium [1]; 0.313 µg/mL (≈ 0.505 µM) in the test with Bacillus subtilis; 1.25 µg/mL (≈ 2.02 µM) against Enterococcus faecium [2]; more than 40 µg/mL in the test on Escherichia coli; 1.25 µg/mL (≈ 2.02 µM) in the test on Enterococcus faecalis; 2.5 µg/mL (≈ 4.03 µM) against Staphylococcus aureus [6].
For the molecule `CCc1cc(Nc2cc(=O)n(CCCCN3CCN(c4cc5c(cc4F)c(=O)c(C(=O)O)cn5C(C)(C)C)CC3)c(=O)[nH]2)ccc1C.Cl`, the MIC with Enterococcus faecium [1] was 1.25 µg/mL; with Bacillus subtilis, 0.313 µg/mL; with Enterococcus faecium [2] it was 1.25 µg/mL; in the test with Escherichia coli, more than 40 µg/mL; in the test on Enterococcus faecalis it was 0.625 µg/mL; in the test on Staphylococcus aureus [4], 0.625 µg/mL. Besides, the MIC with Staphylococcus aureus [5] was determined as 0.625 µg/mL; with Staphylococcus aureus [6], 1.25 µg/mL. For the same molecule, in test [3] (read-out: Ki), the Ki is 13 nM.
For `O=C(O)c1cn(C2CC2)c2cc(N3CCNCC3)c(F)cc2c1=O` [CIPROFLOXACIN], the minimum inhibitory concentration (MIC) in the test with Enterococcus faecium [1] was found to be 80 µg/mL (≈ 241 µM); in the test on Escherichia coli, 0.313 µg/mL (≈ 0.945 µM); with Staphylococcus aureus [5], 0.313 µg/mL (≈ 0.945 µM); against Staphylococcus aureus [6] it was 20 µg/mL (≈ 60.4 µM). Further, in test [3], the Ki entry is recorded as “Not Active”. Further, in [7], the IC50 was determined as 1.9 µg/mL (≈ 5.73 µM).
Regarding `CC(=O)NC[C@H]1CN(c2ccc(N3CCOCC3)c(F)c2)C(=O)O1` [LINEZOLID], the MIC in the test with Enterococcus faecium [1] was 1.25 µg/mL (≈ 3.71 µM); against Bacillus subtilis, 0.625 µg/mL (≈ 1.85 µM); against Enterococcus faecium [2] it was 2.5 µg/mL (≈ 7.41 µM); against Escherichia coli, more than 80 µg/mL; in the test on Enterococcus faecalis it was 1.25 µg/mL (≈ 3.71 µM); against Staphylococcus aureus [4], 2.5 µg/mL (≈ 7.41 µM). The MIC against Staphylococcus aureus [5] and in the test with Staphylococcus aureus [6] was 1.25 µg/mL (≈ 3.71 µM) each time. Also, the Ki entry in test [3] is on record as “Not Active”.
In turn, `CCn1cc(C(=O)O)c(=O)c2ccc(C)nc21` [NALIDIXIC ACID] came in with an IC50 in [7] of 34.6 µg/mL (≈ 149 µM).
With `CCn1cc(C(=O)O)c(=O)c2cc(F)c(N3CCNCC3)cc21` [NORFLOXACIN], the MIC is 80 µg/mL (≈ 251 µM) against Enterococcus faecium [1]; 0.313 µg/mL (≈ 0.98 µM) against Bacillus subtilis; 10 µg/mL (≈ 31.3 µM) with Enterococcus faecium [2]; 1.25 µg/mL (≈ 3.91 µM) against Escherichia coli; 2.5 µg/mL (≈ 7.83 µM) against Enterococcus faecalis; 40 µg/mL (≈ 125 µM) with Staphylococcus aureus [6]. In addition, the Ki result in test [3] is given as “Not Active”.
